How the values were obtained:
Rattus norvegicus [1] = assay: Antiinflammatory activity against carrageenan-induced paw oedema in albino rat assessed as hind paw thickness at 18 mg/kg, ip pretreated for 1 hr followed by carrageenan challenge and measured after 1 hr by caliper method (reference value: 0.73 +/- 0.03 millimeter); assay type: functional
Summary of the method: (§1)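 Male albino rats, 150–200 g, six per group, housed at 27 °C on a 12/12 light-dark cycle. Given 18 mg/kg i.p.; control group left untreated. Right hind paw injected 1 h later with 0.1 mL 10% carrageenin. Paw thickness measured by skin caliper at 1, 2, 3 and 4 h after injection. Reported as mean ± S.D., n = 6; significance p < 0.05.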

[2] = Ulcerogenicity in albino rat assessed as ulcer index at 18 mg/kg, po administrated once daily for 3 successive days and measured after 6 hrs from last dose (reference value: 0); assay type: toxicity, organism-based; conditions: in vivo
Rattus norvegicus [3] = assay: Antiinflammatory activity against carrageenan-induced paw oedema in albino rat assessed as hind paw thickness at 18 mg/kg, ip pretreated for 1 hr followed by carrageenan challenge and measured after 4 hrs by caliper method (reference value: 1.24 +/- 0.02 millimeter); assay type: functional; summary of the method: as §1
Rattus norvegicus [4] = assay: Antiinflammatory activity in albino rat assessed as inhibition of carrageenan-induced paw edema at 18 mg/kg, ip pretreated for 1 hr followed by carrageenan challenge and measured after 1 hr by caliper method relative to control; assay type: functional
Summary of the method: (§2)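 Carrageenin paw edema in male albino rats (150–200 g, n = 6 per group), 18 mg/kg i.p. 1 h before 0.1 mL 10% carrageenin into the right hind paw. Caliper thickness at 1–4 h. Percent edema inhibition derived from thickness change relative to the untreated control group.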

Rattus norvegicus [5] = assay: Antiinflammatory activity in albino rat assessed as inhibition of carrageenan-induced paw edema at 18 mg/kg, ip pretreated for 1 hr followed by carrageenan challenge and measured after 2 hrs by caliper method relative to control; assay type: functional; summary of the method: as §2
Rattus norvegicus [6] = assay: Antiinflammatory activity against carrageenan-induced paw oedema in albino rat assessed as hind paw thickness at 18 mg/kg, ip pretreated for 1 hr followed by carrageenan challenge and measured immediately by caliper method (reference value: 0.24 +/- 0.24 millimeter); assay type: functional
Rattus norvegicus [7] = assay: Antiinflammatory activity in albino rat assessed as inhibition of carrageenan-induced paw edema at 18 mg/kg, ip pretreated for 1 hr followed by carrageenan challenge and measured after 4 hrs by caliper method relative to control; assay type: functional; summary of the method: as §2
[8] = target: T1, Prostaglandin G/H synthase 1 (Ovis aries, UniProt P05979); assay: Inhibition of ovine COX1 assessed as reduction in oxidized TMPD using arachidonic acid as substrate preincubated for 5 mins followed by substrate addition and measured after 2 mins by colorimetric assay
T1 sequence (P05979 whole entry): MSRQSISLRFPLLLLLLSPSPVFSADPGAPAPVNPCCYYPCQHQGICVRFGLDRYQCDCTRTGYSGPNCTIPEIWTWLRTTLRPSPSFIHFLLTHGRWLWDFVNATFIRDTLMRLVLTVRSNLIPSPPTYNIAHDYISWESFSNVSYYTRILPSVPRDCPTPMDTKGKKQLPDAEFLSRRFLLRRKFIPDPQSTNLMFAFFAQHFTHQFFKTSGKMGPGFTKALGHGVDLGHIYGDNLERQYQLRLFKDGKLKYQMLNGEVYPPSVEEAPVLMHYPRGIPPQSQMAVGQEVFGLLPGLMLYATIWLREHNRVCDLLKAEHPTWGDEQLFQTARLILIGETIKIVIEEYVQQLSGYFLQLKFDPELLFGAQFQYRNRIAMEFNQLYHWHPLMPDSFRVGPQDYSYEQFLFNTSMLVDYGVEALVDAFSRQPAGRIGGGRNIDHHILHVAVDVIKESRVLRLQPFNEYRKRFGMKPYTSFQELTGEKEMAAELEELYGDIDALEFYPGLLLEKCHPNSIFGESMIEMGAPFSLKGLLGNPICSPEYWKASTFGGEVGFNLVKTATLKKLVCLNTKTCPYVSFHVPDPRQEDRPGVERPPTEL

[9] = Ulcerogenicity in albino rat assessed as incidence of gastric ulceration at 18 mg/kg, po administrated once daily for 3 successive days and measured after 6 hrs from last dose relative to control; assay type: toxicity, organism-based; conditions: in vivo
[10] = Ulcerogenicity in albino rat assessed as average severity score at 18 mg/kg, po administrated once daily for 3 successive days and measured after 6 hrs from last dose (reference value: 0); assay type: toxicity, organism-based; conditions: in vivo
Rattus norvegicus [11] = assay: Antiinflammatory activity against carrageenan-induced paw oedema in albino rat assessed as hind paw thickness at 18 mg/kg, ip pretreated for 1 hr followed by carrageenan challenge and measured after 2 hrs by caliper method (reference value: 0.84 +/- 0.02 millimeter); assay type: functional; summary of the method: as §1
Rattus norvegicus [12] = assay: Antiinflammatory activity against carrageenan-induced paw oedema in albino rat assessed as hind paw thickness at 18 mg/kg, ip pretreated for 1 hr followed by carrageenan challenge and measured after 3 hrs by caliper method (reference value: 0.94 +/- 0.02 millimeter); assay type: functional; summary of the method: as §1
Rattus norvegicus [13] = assay: Antiinflammatory activity in albino rat assessed as inhibition of carrageenan-induced paw edema at 18 mg/kg, ip pretreated for 1 hr followed by carrageenan challenge and measured after 3 hrs by caliper method relative to control; assay type: functional; summary of the method: as §2

SMILES | Activity (Rattus norvegicus [1]) [mm] | UI [2] | Activity (Rattus norvegicus [3]) [mm] | inhibition in vivo at 18 mg/kg (Rattus norvegicus [4]) [%] | inhibition in vivo at 18 mg/kg (Rattus norvegicus [5]) [%] | Activity (Rattus norvegicus [6]) [mm] | inhibition in vivo at 18 mg/kg (Rattus norvegicus [7]) [%] | IC50 [8] [µM] | Activity [9] [%] | Activity [10] | Activity (Rattus norvegicus [11]) [mm] | Activity (Rattus norvegicus [12]) [mm] | inhibition in vivo at 18 mg/kg (Rattus norvegicus [13]) [%]
Cc1cc(-c2ccccc2)n(C(=O)C(C(=O)n2nc(C)cc2-c2ccccc2)N2C(=O)c3ccccc3S2(=O)=O)n1 | 0.36 | 4 | 0.48 | 50.7 | 51.2 | 0.24 | 61.3 | 11.8 | 20 | 0.2 | 0.41 | 0.41 | 56.4
Cc1cc(-c2ccccc2)n(C(=O)c2ccccc2S(=O)(=O)NC(C)C)n1 | 0.32 | 4 | 0.43 | 56.2 | 57.1 | 0.24 | 65.3 | 9.24 | 20 | 0.2 | 0.36 | 0.38 | 59.6
O=S(=O)(NCc1ccccc1)c1ccccc1-c1nnc(S)n1/N=C/c1ccccc1 |  |  |  |  |  |  |  | 6.45 |  |  |  |  | 
O=S(=O)(NCc1ccccc1)c1ccccc1-c1nnc(S)n1/N=C/c1ccc(Cl)cc1 |  |  |  |  |  |  |  | 5.71 |  |  |  |  | 
COc1ccc2c(c1)c(CC(=O)O)c(C)n2C(=O)c1ccc(Cl)cc1 [INDOMETHACIN] |  | 480 |  |  |  |  |  |  | 100 | 4.8 |  |  | 
O=S(=O)(NCc1ccccc1)c1ccccc1-c1nnc(SCc2ccccc2)o1 |  |  |  |  |  |  |  | 3.68 |  |  |  |  | 
O=C(N/N=C/c1ccc(Cl)cc1)C(C(=O)N/N=C/c1ccc(Cl)cc1)N1C(=O)c2ccccc2S1(=O)=O |  |  |  |  |  |  |  | 7.65 |  |  |  |  | 
COc1ccc(/C=N/n2c(S)nnc2-c2ccccc2S(=O)(=O)NCc2ccccc2)cc1 |  |  |  |  |  |  |  | 3.25 |  |  |  |  | 
Nn1c(S)nnc1-c1ccccc1S(=O)(=O)NCc1ccccc1 | 0.44 | 360 | 0.63 | 39.7 | 42.9 | 0.24 | 49.2 | 2.98 | 100 | 3.6 | 0.48 | 0.56 | 45.4
O=C(N/N=C/c1ccccc1)C(C(=O)N/N=C/c1ccccc1)N1C(=O)c2ccccc2S1(=O)=O |  |  |  |  |  |  |  | 1.98 |  |  |  |  | 
O=S(=O)(NCc1ccccc1)c1ccccc1-c1nnc(S)o1 |  |  |  |  |  |  |  | 4.52 |  |  |  |  | 
CCSc1nnc(-c2ccccc2S(=O)(=O)NCc2ccccc2)o1 |  |  |  |  |  |  |  | 8.21 |  |  |  |  | 
O=C(N/N=C/c1ccc(F)cc1)C(C(=O)N/N=C/c1ccc(F)cc1)N1C(=O)c2ccccc2S1(=O)=O | 0.36 | 120 | 0.55 | 50.7 | 52.4 | 0.24 | 54.3 | 2.78 | 100 | 1.2 | 0.4 | 0.43 | 54.2
CC(C)NS(=O)(=O)c1ccccc1C(=O)N1N=C(c2ccccc2)CC1=O | 0.42 | 4 | 0.54 | 42.5 | 43.5 | 0.24 | 56.5 | 12.2 | 20 | 0.2 | 0.5 | 0.52 | 44.7
Cc1ccc(-c2cc(C(F)(F)F)nn2-c2ccc(S(N)(=O)=O)cc2)cc1 [CELECOXIB] | 0.41 | 3 | 0.46 | 43.8 | 47.6 | 0.24 | 62.9 |  | 0 | 0 | 0.44 | 0.44 | 53.2
O=S(=O)(NCc1ccccc1)c1ccccc1-c1nnc(S)n1/N=C/c1ccc(Br)cc1 |  |  |  |  |  |  |  | 4.21 |  |  |  |  | 

Reference: ChEMBL document CHEMBL4346689, “Novel benzenesulfonamide and 1,2-benzisothiazol-3(2H)-one-1,1-dioxide derivatives as potential selective COX-2 inhibitors” (Eur J Med Chem, 2019)
